Results taken from paper PMC9704493 (RSC Advances, 2022).
Where two headings read alike, the source gives them in different places.

Columns and labels:
Assay type in all cases: cell-based, human
[1] = system: MCF-7 breast cancer cells; experiment: MTT cell viability assay, MCF-7; settings: for Selectivity indices (SI), MCF-7: MCF-7 versus MRC-5 fibroblasts
Method in brief: (§1)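 Cells were seeded at 3 × 10^3 per well and grown for 24 h at 37 °C/5% CO2. A T0 plate was read at dosing and the others after 72 h. MTT (5 mg mL−1 in PBS) was added for 2.5 h, formazan dissolved in DMSO, and absorbance read at 550 nm. GI50 was interpolated, in triplicate. SI compares MRC-5 with cancer-line activity.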

MRC-5 fibroblasts = experiment: MTT cell viability assay, MRC-5 normal fibroblasts; settings: for GI50: read-out: GI50 values (M) mean ± SD, MRC-5
Method in brief: as §1

[2] = system: HCT-116 colorectal carcinoma cells; experiment: MTT cell viability assay, HCT-116; settings: for Selectivity indices (SI), HCT-116: HCT-116 versus MRC-5 fibroblasts
Method in brief: as §1

HCT-116 cells = experiment: Clonogenic assay, HCT-116 colony formation; settings: 10 μM, 24 h exposure; second group, printed as HCT-116
Method in brief: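 HCT-116 cells (RPMI 1640, 10% FBS, 1% glutamine) were seeded at 400 per well in 6-well plates and left to attach for 24 h. They were given test compound at 5 or 10 μM for 24 h, with medium alone as control. Cells were then washed with cold PBS and grown in fresh medium at 37 °C until control colonies reached ≥50 cells. Colonies were methanol-fixed, stained with 0.05% methylene blue and counted. Survival fraction is % of control, from five independent trials (n = 2 each).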

[3] = read-out: GI50 values (M) mean ± SD, MCF-7, MTT, 72 h exposure
[4] = read-out: GI50 values (M) mean ± SD, HCT-116, MTT, 72 h exposure
[5] = Homo sapiens, MCF7, 72 h, read-out: GI50 values (M) mean ± SD, MCF-7
[6] = Homo sapiens, HCT-116, 72 h, read-out: GI50 values (M) mean ± SD, HCT-116
[7] = Homo sapiens, MCF7, 72 h, read-out: GI50 values (µM) mean ±SD, MCF-7

Row | Compound | Selectivity indices (SI), MCF-7 [1] | Selectivity indices (SI), HCT-116 [2] | GI50 [1, 5] [M] | GI50 (MRC-5 fibroblasts; Homo sapiens, MRC5, 72 h) [M] | GI50 [2, 6] [M] | other results
1 | 2-(2-(1-(4-Fluorophenyl)ethylidene)hydrazinyl)-4-(4-cyanophenyl) thiazole [Compound 3e] | 1.6 | 6.5 | – | – | – | GI50 [1, 3]: 2.85e-05 ± 8e-07 M; GI50 (MRC-5 fibroblasts; MTT, 72 h exposure): 4.47e-05 ± 2e-07 M; GI50 [2, 4]: 6.9e-06 ± 2e-07 M
2 | N#Cc1ccc(-c2csc(NN=Cc3cc(Br)cs3)n2)cc1 [3c′, 2-(2-((4-Bromothiophen-2-yl)methylene)hydrazinyl)-4-(4-cyanophenyl) thiazole] | 1.8 | 1.2 | 4.3e-06 ± 3e-07 | 7.6e-06 ± 1e-07 | 6.2e-06 ± 5e-07 | –
3 | Cc1nc(C=NNc2nc(-c3ccc(C#N)cc3)cs2)sc1C [3d′, 2-(2-((4,5-Dimethylthiazol-2-yl)methylene) hydrazinyl)-4-(4-cyanophenyl) thiazole] | 2.5 | 5.1 | 9e-06 ± 1.2e-06 | 2.25e-05 ± 2e-06 | 4.4e-06 ± 2e-07 | –
4 | N#Cc1ccc(-c2csc(NN=Cc3ccccc3F)n2)cc1 [Compound 3a, 2-(2-(2-Fluorobenzylidene)hydrazinyl)-4-(4-cyanophenyl) thiazole] | – | – | – | – | – | colony formation (HCT-116 cells): completely prevented colony formation
5 | N#Cc1ccc(-c2csc(NN=Cc3cccc(F)c3)n2)cc1 [Compound 3b, 2-(2-(3-Fluorobenzylidene)hydrazinyl)-4-(4-cyanophenyl) thiazole] | – | – | – | – | – | GI50 [1, 7]: 3.66e-05 M; GI50 ([2]; Homo sapiens, HCT-116, 72 h, read-out: GI50 values (µM) mean ±SD, HCT-116): 2.2e-06 M
6 | N#Cc1ccc(-c2csc(NN=Cc3cccc(I)c3)n2)cc1 [Compound 3d, 2-(2-(3-Iodobenzylidene)hydrazinyl)-4-(4-cyanophenyl) thiazole] | – | – | – | – | – | GI50 [1, 7]: 2.3e-06 M; fold reduction in potency against HCT-116 cells ([2]; relative to its potency against MCF-7 cells): 5 fold
7 | N#Cc1ccc(-c2csc(NN=Cc3cc(Cl)ccc3O)n2)cc1 [Compound 3g, 2-(2-(5-Chloro-2-hydroxybenzylidene) hydrazinyl)-4-(4-cyanophenyl) thiazole] | 4.1 | 1.7 | 4.1e-06 ± 4e-07 | 1.68e-05 ± 7e-07 | 9.7e-06 ± 4e-07 | –
8 | Cc1ccc(C)c(C=NNc2nc(-c3ccc(C#N)cc3)cs2)c1 [Compound 3i, 2-(2-(2,5-Dimethylbenzylidene)hydrazinyl)-4-(4-cyanophenyl) thiazole] | 0.9 | 0.8 | 7.1e-06 ± 3e-07 | 6.2e-06 ± 4e-07 | 8e-06 ± 3e-07 | –
9 | COc1ccc(OC)c(C=NNc2nc(-c3ccc(C#N)cc3)cs2)c1 [Compound 3j, 2-(2-(2,5-Dimethoxybenzylidene)hydrazinyl)-4-(4-cyanophenyl) thiazole] | 6.1 | 3.3 | 3.7e-06 ± 4e-07 | 2.25e-05 ± 1e-07 | 6.9e-06 ± 2.5e-06 | –
10 | COc1ccc(C=NNc2nc(-c3ccc(C#N)cc3)cs2)c(C)c1 [Compound 3k, 2-(2-(4-Methoxy-2-methylbenzylidene) hydrazinyl)-4-(4-cyanophenyl) thiazole] | 0.4 | 0.4 | 3.68e-05 ± 2.7e-06 | 1.61e-05 ± 2e-07 | 3.7e-05 ± 9e-07 | –
11 | COc1ccc(C=NNc2nc(-c3ccc(C#N)cc3)cs2)c(OC)c1 [Compound 3l, 2-(2-(2,4-Dimethoxybenzylidene)hydrazinyl)-4-(4-cyanophenyl) thiazole] | 3.3 | 3.6 | 9.2e-06 ± 4e-07 | 3.01e-05 ± 6e-07 | 8.4e-06 ± 9e-07 | GI50 values (µM) mean ±SD, MRC-5 (MRC-5 fibroblasts; MTT, 72 h exposure): no significant activity
12 | N#Cc1ccc(-c2csc(NN=Cc3ccc(C(F)(F)F)cc3C(F)(F)F)n2)cc1 [Compound 3m, 2-(2-(2,4-Bis-(trifluoromethyl)benzylidene) hydrazinyl)-4-(4-cyanophenyl) thiazole] | 8.3 | 3.5 | 2e-06 ± 8e-07 | 1.65e-05 ± 6e-07 | 4.7e-06 ± 1.3e-06 | –
13 | COc1cc(C=NNc2nc(-c3ccc(C#N)cc3)cs2)cc(OC)c1 [Compound 3o, 2-(2-(3,5-Dimethoxybenzylidene)hydrazinyl)-4-(4-cyanophenyl) thiazole] | 0.4 | 0.5 | 4.78e-05 ± 1.1e-06 | 1.65e-05 ± 5e-07 | 3.56e-05 ± 1.1e-06 | –
14 | N#Cc1ccc(-c2csc(NN=Cc3cc(F)cc(Br)c3)n2)cc1 [Compound 3p, 2-(2-(3-Bromo-5-fluorobenzylidene)hydrazinyl)-4-(4-cyanophenyl) thiazole] | 2.4 | 2.2 | 7.3e-06 ± 2e-07 | 1.77e-05 ± 7e-07 | 8.1e-06 ± 2e-07 | –
15 | N#Cc1ccc(-c2csc(NN=Cc3cc(F)cc(C(F)(F)F)c3)n2)cc1 [Compound 3q, 2-(2-(3-Fluoro-5-(trifluoromethyl)benzylidene) hydrazinyl)-4-(4-cyanophenyl) thiazole] | 3.5 | 4.1 | 2.6e-06 ± 1e-07 | 9e-06 ± 1e-07 | 2.2e-06 ± 1e-07 | colony formation (HCT-116 cells): completely prevented colony formation
16 | N#Cc1ccc(-c2csc(NN=Cc3cc(Br)cc([N+](=O)[O-])c3)n2)cc1 [Compound 3r, 2-(2-(3-Bromo-5-nitrobenzylidene)hydrazinyl)-4-(4-cyanophenyl) thiazole] | 3 | 4.1 | 4.1e-06 ± 4e-07 | 1.22e-05 ± 6e-07 | 3e-06 ± 1e-06 | –
17 | CCOc1cc(C=NNc2nc(-c3ccc(C#N)cc3)cs2)ccc1O [Compound 3s, 2-(2-(3-Ethoxy-4-hydroxybenzylidene) hydrazinyl)-4-(4-cyanophenyl) thiazole] | 2.5 | 2.2 | 7.3e-06 ± 8e-07 | 1.81e-05 ± 4e-07 | 8.4e-06 ± 6e-07 | –
18 | Cc1ccc(C=NNc2nc(-c3ccc(C#N)cc3)cs2)cc1C [Compound 3t, 2-(2-(3,4-Dimethylbenzylidene)hydrazinyl)-4-(4-cyanophenyl) thiazole] | 2.9 | 2 | 4.5e-06 ± 1.4e-06 | 1.32e-05 ± 3e-07 | 6.5e-06 ± 2.6e-06 | colony formation (HCT-116 cells): completely prevented colony formation
19 | N#Cc1ccc(-c2csc(NN=Cc3ccc(Cl)c(Cl)c3)n2)cc1 [Compound 3u, 2-(2-(3,4-Dichlorobenzylidene)hydrazinyl)-4-(4-cyanophenyl) thiazole] | 2.4 | 1.1 | 1.28e-05 ± 7e-07 | 3.04e-05 ± 2e-07 | 2.72e-05 ± 5e-07 | –
20 | Cc1cc(C)c(C=NNc2nc(-c3ccc(C#N)cc3)cs2)c(C)c1 [Compound 3v, 2-(2-(2,4,6-Trimethylbenzylidene)hydrazinyl)-4-(4-cyanophenyl) thiazole] | 2.7 | 2.8 | 4.2e-06 ± 6e-07 | 1.12e-05 ± 3e-07 | 4e-06 ± 1e-06 | –
21 | N#Cc1ccc(-c2csc(NN=Cc3c(F)cc(F)cc3F)n2)cc1 [Compound 3w, 2-(2-(2,4,6-Trifluorobenzylidene)hydrazinyl)-4-(4-cyanophenyl) thiazole] | 0.2 | 0.7 | 7e-06 ± 2e-07 | 1.1e-06 ± 5e-07 | 1.5e-06 ± 8e-07 | –
22 | N#Cc1ccc(-c2csc(NN=Cc3c(O)cc(O)cc3O)n2)cc1 [Compound 3x, 2-(2-(2,4,6-Trihydroxybenzylidene)hydrazinyl)-4-(4-cyanophenyl) thiazole] | 6.9 | 3.4 | 2.3e-06 ± 3e-07 | 1.58e-05 ± 5e-07 | 4.7e-06 ± 3e-07 | –
23 | COc1cc(C=NNc2nc(-c3ccc(C#N)cc3)cs2)cc(OC)c1OC [Compound 3y, 2-(2-(3,4,5-Trimethoxybenzylidene)hydrazinyl)-4-(4-cyanophenyl) thiazole] | 8.7 | 14.6 | 2.7e-06 ± 1e-07 | 2.34e-05 ± 3e-07 | 1.6e-06 ± 4e-07 | –
24 | COc1cc(OC)c(OC)cc1C=NNc1nc(-c2ccc(C#N)cc2)cs1 [Compound 3z, 2-(2-(2,4,5-Trimethoxybenzylidene)hydrazinyl)-4-(4-cyanophenyl) thiazole] | 8.7 | 11.5 | 2.5e-06 ± 2e-07 | 2.18e-05 ± 2e-07 | 1.9e-06 ± 5e-07 | fold increase in activity against HCT-116 cells ([2]; relative to compound 3j): 3.5 fold
25 | N#Cc1ccc(-c2csc(N/N=C/c3ccccc3F)n2)cc1 [a] | – | – | 3.4e-06 ± 1e-06 | 1.66e-05 ± 1e-07 | 3.1e-06 ± 1.5e-06 | –
26 | N#Cc1ccc(-c2csc(N/N=C/c3cccc(F)c3)n2)cc1 [b] | – | – | 3.66e-05 ± 1.4e-06 | 1.68e-05 ± 5e-07 | 2.2e-06 ± 5e-07 | –
27 | N.N.[Cl][Pt][Cl] [cisplatin, reference compound] | 1.3 | 0.9 | – | – | – | GI50 [1, 3]: 7.5e-06 ± 7e-07 M; GI50 (MRC-5 fibroblasts; MTT, 72 h exposure): 9.7e-06 ± 4e-07 M; GI50 [2, 4]: 9.8e-06 ± 2e-07 M
28 | N#Cc1ccc(-c2csc(N/N=C/c3cccc(I)c3)n2)cc1 [d] | – | – | 2.3e-06 ± 2e-07 | 3.49e-05 ± 3e-07 | 1.13e-05 ± 7e-07 | –
